According to ChEMBL document CHEMBL5724801, “EUbOPEN Chemogenomics Library - Multiplex” (2024):
Where “and” joins values, the source holds several entries; their conditions need not be identical. Equal entries are not always repeated.

Tested on: U2OS
Assay: Multiplex assay against U2OS
Type: toxicity, cell-based
Conditions: human
Procedure, shortened: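 On a CQ1 microscope at 37°C and 5% CO2, live cells were imaged after compound addition. They had been stained at seeding with Hoechst33342, BioTracker Green Microtubule Cytoskeleton Dye, MitoTracker Red and Annexin V Alexa Fluor 680. CellPathfinder machine-learning gating assigned cells to Hoechst high-intensity objects or normal cells, normal cells to healthy, pyknosed or fragmented nuclei, and pyknosed cells to mitotic or apoptotic. Tubulin, mitochondrial-mass and membrane-permeability phenotypes are per cents of healthy-nucleus cells.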

[1] = 12 h, 1 µM, compound concentration 1 uM
[2] = 12 h, 10 µM, compound concentration 10 uM
[3] = 24 h, 1 µM, compound concentration 1 uM
[4] = 24 h, 10 µM, compound concentration 10 uM
[5] = 48 h, 1 µM, compound concentration 1 uM
[6] = 48 h, 10 µM, compound concentration 10 uM

CN1CCN(c2nc3cc(C(F)(F)F)ccc3n3cccc23)CC1.O=C(O)/C=C\C(=O)O.O=C(O)/C=C\C(=O)O
Population Apoptotic (%) [1]: 77% and 100% | Population Fragmented Nuclei (%) [1]: 17% and 18% | Population Healthy Nuclei (%) [1]: 75% and 73% | Population Hoechst High Intensity Objects (%) [1]: 1% and 0% | Population Membrane Permeable-Phenotype (%) [1]: 4% and 8% | Population Mitochondria Different-Phenotype (%) [1]: 0% and 2% | Population Mitotic Cells (%) [1]: 22% and 0% | Population Normal (%) [1]: 98% and 99% | Population Pyknosed Nuclei (%) [1]: 6% and 8% | Population Tubulin-Different-Phenotype (%) [1]: 1% and 3% | Total Cell Count [1]: 266 and 111 | Population Apoptotic (%) [2]: 66% and 88% | Population Fragmented Nuclei (%) [2]: 31% and 25% | Population Healthy Nuclei (%) [2]: 53% and 68% | Population Hoechst High Intensity Objects (%) [2]: 1% and 2% | Population Membrane Permeable-Phenotype (%) [2]: 18% and 13% | Population Mitochondria Different-Phenotype (%) [2]: 45% and 41% | Population Mitotic Cells (%) [2]: 33% and 11% | Population Normal (%) [2]: 98% and 97% | Population Pyknosed Nuclei (%) [2]: 15% and 6% | Population Tubulin-Different-Phenotype (%) [2]: 19% and 21% | Total Cell Count [2]: 218 and 135 | Population Apoptotic (%) [3]: 85% and 92% | Population Fragmented Nuclei (%) [3]: 17% and 13% | Population Healthy Nuclei (%) [3]: 73% and 77% | Population Hoechst High Intensity Objects (%) [3]: 2% and 0% | Population Membrane Permeable-Phenotype (%) [3]: 5% and 8% | Population Mitochondria Different-Phenotype (%) [3]: 1% and 4% | Population Mitotic Cells (%) [3]: 14% and 7% | Population Normal (%) [3]: 97% and 99% | Population Pyknosed Nuclei (%) [3]: 9% | Population Tubulin-Different-Phenotype (%) [3]: 3% and 4% | Total Cell Count [3]: 300 and 136 | Population Apoptotic (%) [4]: 76% and 78% | Population Fragmented Nuclei (%) [4]: 31% and 19% | Population Healthy Nuclei (%) [4]: 57% and 71% | Population Hoechst High Intensity Objects (%) [4]: 3% | Population Membrane Permeable-Phenotype (%) [4]: 16% and 17% | Population Mitochondria Different-Phenotype (%) [4]: 41% and 36% | Population Mitotic Cells (%) [4]: 24% and 21% | Population Normal (%) [4]: 96% | Population Pyknosed Nuclei (%) [4]: 10% and 9% | Population Tubulin-Different-Phenotype (%) [4]: 14% and 16% | Total Cell Count [4]: 244 and 156 | Population Apoptotic (%) [5]: 87% and 85% | Population Fragmented Nuclei (%) [5]: 14% and 17% | Population Healthy Nuclei (%) [5]: 77% and 75% | Population Hoechst High Intensity Objects (%) [5]: 2% and 1% | Population Membrane Permeable-Phenotype (%) [5]: 4% and 6% | Population Mitochondria Different-Phenotype (%) [5]: 0% and 5% | Population Mitotic Cells (%) [5]: 12% and 14% | Population Normal (%) [5]: 97% and 98% | Population Pyknosed Nuclei (%) [5]: 7% | Population Tubulin-Different-Phenotype (%) [5]: 2% and 3% | Total Cell Count [5]: 447 and 187 | Population Apoptotic (%) [6]: 78% and 81% | Population Fragmented Nuclei (%) [6]: 31% and 21% | Population Healthy Nuclei (%) [6]: 52% and 67% | Population Hoechst High Intensity Objects (%) [6]: 4% and 3% | Population Membrane Permeable-Phenotype (%) [6]: 16% and 10% | Population Mitochondria Different-Phenotype (%) [6]: 17% and 16% | Population Mitotic Cells (%) [6]: 21% and 18% | Population Normal (%) [6]: 95% and 96% | Population Pyknosed Nuclei (%) [6]: 16% and 11% | Population Tubulin-Different-Phenotype (%) [6]: 12% and 9% | Total Cell Count [6]: 299 and 202

COc1ccccc1N1CCN(CCCCNC(=O)c2ccc3ccccc3c2)CC1.Cl
Population Apoptotic (%) [1]: 68% and 42% | Population Fragmented Nuclei (%) [1]: 18% and 17% | Population Healthy Nuclei (%) [1]: 69% and 75% | Population Mitochondria Different-Phenotype (%) [1]: 8% and 15% | Population Mitotic Cells (%) [1]: 31% and 57% | Population Normal (%) [1]: 95% and 97% | Total Cell Count [1]: 243 and 99 | Population Apoptotic (%) [2]: 78% and 65% | Population Fragmented Nuclei (%) [2]: 30% and 17% | Population Healthy Nuclei (%) [2]: 39% and 51% | Population Mitochondria Different-Phenotype (%) [2]: 80% and 94% | Population Mitotic Cells (%) [2]: 21% and 34% | Population Normal (%) [2]: 91% and 93% | Population Pyknosed Nuclei (%) [2]: 30% | Total Cell Count [2]: 222 and 111 | Population Apoptotic (%) [3]: 78% and 80% | Population Fragmented Nuclei (%) [3]: 18% and 21% | Population Healthy Nuclei (%) [3]: 68% | Population Mitochondria Different-Phenotype (%) [3]: 9% and 11% | Population Mitotic Cells (%) [3]: 21% and 20% | Population Normal (%) [3]: 96% and 98% | Population Pyknosed Nuclei (%) [3]: 9% | Total Cell Count [3]: 262 and 103 | Population Apoptotic (%) [4]: 90% and 100% | Population Fragmented Nuclei (%) [4]: 35% and 19% | Population Healthy Nuclei (%) [4]: 32% and 61% | Population Mitochondria Different-Phenotype (%) [4]: 78% and 93% | Population Mitotic Cells (%) [4]: 10% and 0% | Population Normal (%) [4]: 93% | Population Pyknosed Nuclei (%) [4]: 31% | Total Cell Count [4]: 234 and 125 | Population Apoptotic (%) [5]: 72% and 88% | Population Fragmented Nuclei (%) [5]: 19% and 17% | Population Healthy Nuclei (%) [5]: 71% and 64% | Population Mitochondria Different-Phenotype (%) [5]: 3% | Population Mitotic Cells (%) [5]: 27% and 12% | Population Normal (%) [5]: 95% and 96% | Population Pyknosed Nuclei (%) [5]: 9% | Total Cell Count [5]: 362 and 144 | Population Apoptotic (%) [6]: 93% and 86% | Population Fragmented Nuclei (%) [6]: 38% and 23% | Population Healthy Nuclei (%) [6]: 27% and 37% | Population Mitochondria Different-Phenotype (%) [6]: 69% and 77% | Population Mitotic Cells (%) [6]: 6% and 13% | Population Normal (%) [6]: 91% and 87% | Population Pyknosed Nuclei (%) [6]: 34% and 39% | Total Cell Count [6]: 256 and 111

Cc1ccc(-c2ccc(F)cc2COc2ccc(CCC(=O)O)cc2)cc1
Population Apoptotic (%) [1]: 75% and 100% | Population Fragmented Nuclei (%) [1]: 22% and 17% | Population Healthy Nuclei (%) [1]: 71% and 74% | Population Hoechst High Intensity Objects (%) [1]: 2% | Population Mitochondria Different-Phenotype (%) [1]: 3% and 0% | Population Mitotic Cells (%) [1]: 25% and 0% | Population Normal (%) [1]: 97% | Total Cell Count [1]: 277 and 135 | Population Apoptotic (%) [2]: 75% and 83% | Population Fragmented Nuclei (%) [2]: 31% and 14% | Population Healthy Nuclei (%) [2]: 61% and 75% | Population Hoechst High Intensity Objects (%) [2]: 1% and 2% | Population Mitochondria Different-Phenotype (%) [2]: 2% | Population Mitotic Cells (%) [2]: 25% and 16% | Population Normal (%) [2]: 98% and 97% | Total Cell Count [2]: 238 and 123 | Population Apoptotic (%) [3]: 90% and 100% | Population Fragmented Nuclei (%) [3]: 21% and 20% | Population Healthy Nuclei (%) [3]: 69% and 70% | Population Hoechst High Intensity Objects (%) [3]: 2% and 1% | Population Mitochondria Different-Phenotype (%) [3]: 2% and 0% | Population Mitotic Cells (%) [3]: 10% and 0% | Population Normal (%) [3]: 97% and 98% | Total Cell Count [3]: 340 and 175 | Population Apoptotic (%) [4]: 94% and 93% | Population Fragmented Nuclei (%) [4]: 26% and 22% | Population Healthy Nuclei (%) [4]: 67% | Population Hoechst High Intensity Objects (%) [4]: 1% and 2% | Population Mitochondria Different-Phenotype (%) [4]: 3% and 4% | Population Mitotic Cells (%) [4]: 5% and 6% | Population Normal (%) [4]: 98% and 97% | Total Cell Count [4]: 295 and 160 | Population Apoptotic (%) [5]: 89% and 95% | Population Fragmented Nuclei (%) [5]: 17% and 15% | Population Healthy Nuclei (%) [5]: 74% and 75% | Population Hoechst High Intensity Objects (%) [5]: 2% | Population Mitochondria Different-Phenotype (%) [5]: 2% | Population Mitotic Cells (%) [5]: 10% and 5% | Population Normal (%) [5]: 97% | Total Cell Count [5]: 487 and 242 | Population Apoptotic (%) [6]: 87% and 88% | Population Fragmented Nuclei (%) [6]: 21% and 16% | Population Healthy Nuclei (%) [6]: 70% and 72% | Population Hoechst High Intensity Objects (%) [6]: 2% and 1% | Population Mitochondria Different-Phenotype (%) [6]: 3% | Population Mitotic Cells (%) [6]: 12% and 11% | Population Normal (%) [6]: 97% and 98% | Total Cell Count [6]: 421 and 236
